According to ChEMBL document CHEMBL1124986, “Imidazodiazepinediones: a new class of adenosine receptor antagonists” (J Med Chem, 1990):

Columns and labels:
Adenosine receptor A1 = target: T1, Adenosine receptor A1 (Rattus norvegicus, UniProt P25099); assay: Binding affinity for Adenosine A1 receptor from rat brain using [3H]-PIA as radioligand
T1 sequence (P25099 whole entry): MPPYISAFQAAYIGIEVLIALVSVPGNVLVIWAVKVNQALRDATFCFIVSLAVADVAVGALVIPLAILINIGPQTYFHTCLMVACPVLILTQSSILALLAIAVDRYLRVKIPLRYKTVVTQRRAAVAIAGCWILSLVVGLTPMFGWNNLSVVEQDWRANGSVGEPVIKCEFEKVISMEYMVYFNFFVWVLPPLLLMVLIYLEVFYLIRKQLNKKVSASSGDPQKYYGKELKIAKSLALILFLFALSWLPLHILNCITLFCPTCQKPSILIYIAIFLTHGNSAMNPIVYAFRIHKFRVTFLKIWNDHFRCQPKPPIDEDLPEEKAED
Summary of the method: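 Rat cerebral cortex membranes incubated with 1 nM [³H]PIA at 37 °C. Means ± SEM, n = 3-5. Where inhibition was incomplete, percent inhibition at the highest concentration tested is reported.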

Adenosine A2 receptor [1] = target: T2, Adenosine A2 receptor (Rattus norvegicus, UniProt P29276+P30543); assay: Antagonism of N-ethylcarboxamido adenosine-stimulated adenylate cyclase associated with stimulation of Adenosine A2 receptor of rat PC12 membranes; assay type: functional, cell membranes, Membrane; conditions: pc-12
Adenosine A2 receptor [2] = target: T2, Adenosine A2 receptor; assay: Binding affinity for Adenosine A2 receptor from rat striatum using [3H]NECA as radioligand; assay type: protein assay
[3] = target: T3, Adenosine receptor A1 (Rattus norvegicus) (UniProt P25099); assay: Inhibition of [3H]PIA binding to Adenosine A1 receptor in rat cerebral cortical membrane; assay type: cell membranes; parameters: concentration or dose not given beside the values; conditions: concentration not given here
T3 sequence (whole entry): T1 sequence (P25099 whole entry)
Summary of the method: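 Rat cerebral cortex membranes incubated with 1 nM [³H]PIA at 37 °C. […] Means ± SEM, n = 3-5. Where inhibition was incomplete, percent inhibition at the highest concentration tested is reported.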

[4] = target: Adenosine A2 receptor (Rattus norvegicus) (UniProt P29276+P30543); assay: Inhibition of [3H]NECA binding to Adenosine A2 receptor in rat striatal membrane; assay type: cell membranes; parameters: concentration or dose not given beside the values; conditions: Striatum, concentration not given here
Summary of the method: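 Rat striatal membranes with 4 nM [³H]NECA; 50 nM N⁶-cyclopentyladenosine present to block A1 sites. IC50 converted to Ki by Cheng-Prusoff using KD 8.5 nM for [³H]NECA at A2 receptors. Means ± SEM, n = 3. Where inhibition was incomplete, percent inhibition at the highest concentration tested is reported.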

| Ki (Adenosine receptor A1) [µM] | Ki (Adenosine A2 receptor [1]) [µM] | Ki (Adenosine A2 receptor [2]) | inhibition [3] [%] | inhibition [4] [%] | Structure (SMILES) |
| --- | --- | --- | --- | --- | --- |
| 11.3 | 116 | 140 µM |  |  | CC(C)CN1C(=O)CN(C)C(=O)c2c1ncn2Cc1ccccc1 |
| > 250 | > 300 | >> 250 uM | 10 | 9 | CN1CC(=O)N(C)c2ncn(C)c2C1=O |
| 6.9 | 7.5 | 32 µM |  |  | CC(C)Cn1c(=O)n(C)c(=O)c2c1ncn2Cc1ccccc1 |
|  | > 300 | >> 250 uM | 30 | 9 | CN1CC(=O)N(C)c2[nH]cnc2C1=O |
| 104 | > 300 | >> 250 uM |  | 15 | CC(C)CN1C(=O)CN(C)C(=O)c2[nH]cnc21 |
| 236 | > 300 | >> 250 uM |  | 11 | CCCN1C(=O)CNC(=O)c2[nH]cnc21 |
| 32 | 163 | 151 µM |  |  | CCCN1C(=O)CNC(=O)c2c1ncn2Cc1ccccc1 |
| 16 | 76 | 81 µM |  |  | CCN1CC(=O)N(CC)c2ncn(Cc3ccccc3)c2C1=O |
| 11 | 47 | 52 µM |  |  | CCCN1CC(=O)N(CCC)c2ncn(Cc3ccccc3)c2C1=O |
| > 250 |  |  |  |  | CN1CC(=O)N(C)c2nc[nH]c2C1=O |
|  | 5.6 | 46 µM |  |  | Cn1c(=O)c2c(ncn2Cc2ccccc2)n(C)c1=O |
|  | 0.88 | 3.8 µM |  |  | CCCn1c(=O)c2c(ncn2Cc2ccccc2)n(CCC)c1=O |
| > 250 |  |  |  |  | CCN1CC(=O)N(CC)c2nc[nH]c2C1=O |
| > 250 | > 300 | >> 250 uM | 10 | 11 | CN1C(=O)CNC(=O)c2c1ncn2C |
| 6.7 | 6.3 | 9.1 µM |  |  | CC(C)Cn1c(=O)n(C)c(=O)c2nc[nH]c21 [ISOBUTYLMETHYLXANTHINE] |
| > 250 | 170 | > 250 µM | 40 | 23 | CCCN1CC(=O)N(CCC)c2ncn(C)c2C1=O |
| 105 | 250 | > 250 µM |  | 40 | Cn1cnc2c1c(=O)[nH]c(=O)n2C [THEOBROMINE] |
|  | > 300 | > 250 µM | 40 | 20 | CCN1CC(=O)N(CC)c2[nH]cnc2C1=O |
| > 250 | 260 | > 250 µM | 40 | 17 | CCN1CC(=O)N(CC)c2ncn(C)c2C1=O |
| 30 | 120 | > 250 µM |  | 30 | CN1CC(=O)N(C)c2ncn(Cc3ccccc3)c2C1=O |
